The test system of one series is BALL-1. The series can be described thus: Growth inhibition of human BALL-1 cells after 24 hrs by WST-1 assay. As to conditions: BALL-1, 24 h. Type of series: functional. The method in brief: (§1)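 Cancer cells were grown in McCoy's 5A with 10% FBS and penicillin/streptomycin, 37 °C, 5% CO2. Cells were seeded at 1 × 10^4 per well, cultured 12 h, then given compound (10 mM DMSO stock diluted in medium, 0.5% DMSO) for 24 h. WST-1 was added for 4 h and absorbance read at 450/630 nm. GI50 given as mean ± SE, five independent experiments.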

Series [1] in a line: Growth inhibition of HUVEC cells after 72 hrs by WST-1 assay. Type of series: cell-based. Particulars: human. The method in brief: (§2)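 Normal cells (HDF, HUVEC) were grown in Eagle's MEM with 4.5 g/L glucose, 10% FCS, 5 mM L-glutamine and penicillin/streptomycin, 37 °C, 5% CO2. Cells were seeded at 1 × 10^4 per well, cultured 12 h, then exposed to compound (0.5% DMSO final) for 72 h. Viability was read by WST-1 at 450/630 nm. GI50 given as mean ± SE of five experiments.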

Another series concerns HeLa. The series can be described thus: Growth inhibition of human HeLa cells after 24 hrs by WST-1 assay. Type of series: functional. In outline: as §1
Another series has as its system NUGC-3. The series can be described thus: Growth inhibition of human NUGC3 cells after 24 hrs by WST-1 assay. Type of series: functional. As to conditions: NUGC-3, 24 h. In outline:
as §1
(In general: Formazan colour is commonly taken as a measure of viable cells.)

The next series relates to A549. The series can be described thus: Growth inhibition of human A549 cells after 24 hrs by WST-1 assay. As to conditions: A549, 24 h. The class given is functional. The method in brief: as §1
Series [2] can be described thus: Growth inhibition of HDF cells after 72 hrs by WST-1 assay. The class given is cell-based. As to conditions: human. In outline: as §2
In another series the test system is HCT-116. The series can be described thus: Growth inhibition of against human HCT116 cells after 24 hrs by WST-1 assay. The class given is functional. As to conditions: HCT-116, 24 h. In outline: as §1

Molecules are shown by their SMILES.

Take `Nc1ccn([C@@H]2O[C@H](CO)[C@@H](O)[C@@H]2O)c(=O)n1` [CYTARABINE]: the GI50 – broadly, the concentration at which growth is held to half of that of the control – turned out to be 80 nM in the series on BALL-1; 180 nM in the series on HeLa; 250 nM in the series with NUGC-3; 200 nM in the series on A549; 120 nM in the series on HCT-116. For the same molecule, the GI50 at 72 h in series [1] was found to be 230 nM; in series [2], 250 nM.
